Screening data (PubChem)
Only some compounds are listed: those with a hit (about 2.2% of all), similar ones and a draw of the others.
RanGTP-Imp inh: disruptors of Ran-importin-beta complex formation – biochemical, FRET, CFP-Ran, YFP-importin-beta, homogeneous, primary screen | cell-free CFP-Ran/YFP-importin-beta FRET ratio | inhibition, % (test concentration not listed) | 1.1% of 300,000 active | AID 2216;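 active = more than half of the replicate wells show a fall in the fluorescence ratio signal beyond about 16%, limit read from the data, passing the limit was not always enough; inconclusive = exactly half of the replicate wells pass the set limit; inactive = fewer than half of replicates pass the limit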
Runt-CBFb FRET: Runt domain-CBFb interaction inhibition. Q01196+Q13951. Cerulean-Runt/Venus-CBFb FRET ratio 530/480, 1 h. inhibition, % at 20 µM. 0.46% of 220,000 active. AID 1496;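 active = inhibition over about 50% at 20 µM in the single-dose screen, limit read from the data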
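Reagent – Venus-CBFb binding partner, 100 nM · Assay system – Cerulean-tagged RUNX1 Runt domain (FRET donor) fusion protein · Input – 100 nM per protein · Incubation – two 1 h room-temperature incubations shielded from light · Measured by – FRET fluorescence · Medium – Tris buffer pH 7.5 with salts and BSA · Benchmarks – unlabeled CBFb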
Hck Nef HTS: inhibitors of human Hck kinase activated by Nef; P08631; Recombinant Hck-YEEI plus Nef, Z-Lyte FRET kinase assay; inhibition, % at 20 µM; 0.68% of 220,000 active; AID 463187;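 active = Hck-Nef kinase inhibition above about 50%, limit read from the data; inactive = inhibition below that limit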
Target sequence (P08631 whole entry, looked up): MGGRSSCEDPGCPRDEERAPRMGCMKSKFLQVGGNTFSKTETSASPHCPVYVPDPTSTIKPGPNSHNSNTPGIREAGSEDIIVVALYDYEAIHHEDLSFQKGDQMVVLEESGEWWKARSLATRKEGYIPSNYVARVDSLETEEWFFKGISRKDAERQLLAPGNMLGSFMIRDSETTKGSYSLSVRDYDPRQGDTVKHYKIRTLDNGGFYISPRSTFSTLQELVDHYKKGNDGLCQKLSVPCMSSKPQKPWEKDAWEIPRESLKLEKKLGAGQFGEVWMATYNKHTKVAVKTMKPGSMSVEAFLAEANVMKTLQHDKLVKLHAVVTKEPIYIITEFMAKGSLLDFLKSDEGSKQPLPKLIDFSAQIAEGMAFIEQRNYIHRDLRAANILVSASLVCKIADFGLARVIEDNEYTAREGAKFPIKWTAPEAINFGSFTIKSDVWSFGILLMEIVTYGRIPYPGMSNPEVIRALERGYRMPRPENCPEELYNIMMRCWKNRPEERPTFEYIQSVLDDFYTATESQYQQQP
PERK inh: blocks human PERK kinase; CHO PERK-DD fusion, SEAP luminescence translation reporter; inhibition, % at 5.6 µM; AID 1416; Q9NZJ5; 0.17% of 220,000 active;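 active = inhibition above the mean inhibition of all tested compounds plus 3 SD, set separately per screening campaign, cut at about 2.9% in these data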;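 also: PERK kinase domain activated by AP20187 dimerizer at 100 nM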
eIF4E 4G PPI: eIF4E/eIF4G interaction inhibition in translation initiation; TR-FRET eIF4E-eIF4GI(517-606) binding, 2 h; inhibition, % at 21.7 µM; 0.37% of 220,000 active; AID 782;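 active = inhibition above about 30%, limit read from the data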
Runt-SMMHC FRET: Runt domain-CBFb-SMMHC interaction inhibition; Cerulean-Runt/Venus-CBFb-SMMHC FRET ratio 530/480, 1 h; inhibition, % at 20 µM; 0.74% of 220,000 active; AID 1434;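 active = mean inhibition across duplicate retests at 20 µM reaching about 50%, limit read from the data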;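 also: inhibitors lower the FRET ratio by blocking Runt binding to CBFb-SMMHC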
Hits are given with their value; . = inactive; ? = inconclusive; / = not tested or not shown; [ ] = remark or other dose.

SMILES | RanGTP-Imp inh | Runt-CBFb FRET | Hck Nef HTS | PERK inh | eIF4E 4G PPI | Runt-SMMHC FRET
Cc1c(O)ccc2c(CN3CCN(Cc4ccccc4)CC3)cc(=O)oc12 | 54.0 | / | / | / | / | /
CCN(Cc1cc2ccc(C)cc2[nH]c1=O)C(=O)c1cccnc1 | . | . | . | . | . | .
N#C/C(=C\c1c(N2CCC(C(N)=O)CC2)nc2ccccn2c1=O)C(=O)NCc1ccco1 | . | 127.6 | . | . | . | 106.9
CCSc1nc(=S)n(Cc2ccccc2)c(C)c1C(C)=O | . | . | . | . | . | .
CN1CCN(c2nc3ccccn3c(=O)c2/C=C(\C#N)S(=O)(=O)c2ccc(Cl)cc2)CC1 | 96.7 | . | . | . | . | .
COc1ccc(CCn2c(O)cc3nn(-c4nc5ccccc5s4)c(=O)c-3c2C)cc1 | . | . | 68 | . | . | .
COc1cc2[nH]c(Cl)c([N+](=O)[O-])c2cc1OC | 19 | . | . | . | . | .
Cc1ccc(C(=O)O)cc1NC(=S)NC(=O)c1ccc(-c2ccc(Cl)cc2)o1 | . | . | 56.1 | . | . | .
CCCCc1c(C)c(C#N)c2nc3ccccc3n2c1NCCN(C)C | . | / | / | / | / | /
COc1ccc(C(=O)Nc2sc(C)c(-c3ccccc3)c2C#N)cc1OC | 79 | . | . | . | . | .
CCCc1cc(-c2[nH]ncc2-c2ccc(C(=O)OCC)o2)c(O)cc1O | . | . | . | . | . | .
COc1cccc(-c2coc3c(C)c4oc(=O)c(CCC(=O)O)c(C)c4cc23)c1 | . | / | / | / | / | /
c1ccc(-c2nc(NCCCN3CCOCC3)c3ccccc3n2)cc1 | . | . | . | . | . | .
Nc1nc2nc(-c3ccc(Cl)cc3)cc(C(F)(F)F)n2n1 | ? | . | . | . | . | 76.1
CCc1ccc2c(CN3CCN(Cc4ccccc4)CC3)cc(=O)oc2c1 | . | / | / | / | / | /
CC[N+](C)(C)CC/C=C1/c2ccccc2Sc2ccc(Cl)cc21 | . | . | . | . | 85.8 | .
COc1ccc(C2C(C#N)=C(N)Oc3cccc(O)c32)cc1 (stereo not drawn) | 51 | / | / | / | / | /
O=C(CN1N=C(c2ccc(Cl)cc2)CCC1=O)NCc1cccs1 | . | . | . | . | . | .
Cc1nnc(SCc2cc(=O)oc3cc(O)ccc23)n1Cc1ccccc1 | . | 84.7 | . | . | . | 127.4
COc1ccccc1/C=N/n1c(N)c(C(=O)NC2CCCCC2)c2nc3ccccc3nc21 | / | . | . | . | . | .
CC(OC(=O)CCCN=C1NS(=O)(=O)c2ccccc21)C(=O)N(C)c1ccccc1 (stereo not drawn) | . | / | / | / | / | /
CCn1c(C)c(C(C)=O)c(N2CCN(c3ccc(OC)cc3)CC2)nc1=S | 83.8 | . | . | . | . | .
CCc1ccc(C2C(C#N)=C(N)Oc3cc(N)ccc32)cc1 (stereo not drawn) | 96 | / | / | / | / | /
Nc1c2ccccc2nc2ccccc12 | 175.2 | . | 92.6 | . | . | 81.6
O=c1oc2ccccc2c(O)c1/C=C1\C=Nc2ccccc21 | . | . | . | . | . | .
SMILES | RanGTP-Imp inh | Runt-CBFb FRET | Hck Nef HTS | PERK inh | eIF4E 4G PPI | Runt-SMMHC FRET
COc1ccc(-c2csc(NC(=S)NC(=O)/C=C/c3ccco3)n2)cc1OC | . | . | . | . | . | .
N#CC(C#N)=C1C=C2C=C(N3CCCCCC3)CCC2CC1 (stereo not drawn) | 45 | . | . | . | . | 83
O=C(NCCCn1ccnc1)C(F)(F)C(F)(F)C(=O)NCCCn1ccnc1 | . | . | . | . | . | .
N=c1c(C(=O)NCc2ccc(F)cc2)cc2c(=O)n3ccccc3nc2n1CC1CCCO1 (stereo not drawn) | 198.5 | . | 145.4 | . | . | 60.4
O=C(O)COc1ccccc1Cc1ccccc1 | . | 88 | . | . | . | .
COc1ccc(CCNC(=O)c2cc3c(=O)n4ccccc4nc3n(C3CCCCC3)c2=N)cc1 | 63 | / | / | / | / | /
CCNC(=O)/C(C#N)=C/c1c(N2CCN(c3ccccc3)CC2)nc2c(C)cccn2c1=O | 20.1 | / | / | / | / | /
COc1ccc2nc3cc(Cl)ccc3c(Nc3cc(C(C)C)c(O)cc3C)c2c1 | 115.2 | 76.7 | . | . | . | 50.5
COC(=O)/C=C/C(=O)N1CCN(c2ccccc2C)CC1 | . | . | . | . | 41.5[fluorescence artefact?] | .
CC1(C)N=C2C(=[N+]1[O-])CCC/C2=N\O | . | . | . | . | . | .
CCN1CCc2c(sc(NC(=O)c3ccc(S(=O)(=O)N(C)CC4CCCO4)cc3)c2C(N)=O)C1 (stereo not drawn) | 48.3 | / | / | / | / | /
CCCCNc1cc(NC(C)=O)cc2cc(OC)c(OC)cc12 | 21.5 | . | . | . | / | .
CC(C)c1ccc(CN2CCC(C(=O)NCc3cccnc3)CC2)cc1 | . | . | . | . | 75 | .
CC1=NN(c2ccc(C)cc2)C(=O)/C1=C\C=C\c1ccccc1 | . | . | . | . | . | .
O=C(CN1C(=O)S/C(=C\c2cc(Cl)c(O)c(Cl)c2)C1=O)Nc1ccccc1 | 51 | / | / | / | / | /
O=C(c1ccco1)N1CCN(Cc2ccc(F)cc2Cl)CC1 | . | / | / | / | / | /
Nc1c2c(nc3ccccc13)CCCC2 | . | . | . | . | . | .
Cn1c(=O)c2c(SCc3ccccc3)nc(-c3ccco3)nc2n(C)c1=O | / | . | . | 4.2 | . | .
CC(=O)N(CN1C(=O)c2ccccc2C1=O)c1cccc(C)c1 | . | . | . | . | . | .
CCOC(=O)/C=C/C(=O)Nc1ccc(S(=O)(=O)Nc2cc(C)on2)cc1 | . | / | / | / | / | /
CN(C)c1ccc(N2C(=O)CSC2=S)cc1 | . | . | . | . | . | .
CCOC(=O)c1c(Nc2ccccc2)sc(/C=C2\C=Nc3ccccc32)c1O | 43 | . | . | . | . | .
CCCn1c(=O)c(C(=O)NCC2CCCO2)c(O)c2ccccc21 (stereo not drawn) | . | . | . | . | . | .
CCOC(=O)c1nn(-c2ccc(C)cc2)c(=O)cc1OCC(=O)N1CCN(c2ccccc2)CC1 | . | / | / | / | / | /
Cc1cc(C)n2cnnc2n1 | . | . | . | . | . | .
SMILES | RanGTP-Imp inh | Runt-CBFb FRET | Hck Nef HTS | PERK inh | eIF4E 4G PPI | Runt-SMMHC FRET
COC(=O)CSc1nc(N2CCOCC2)c2c(c1C#N)CC(C)(C)N(C)C2 | 18 | . | . | . | . | 56
CC(C)(C(=O)O)c1ccc([C@H](O)CCCN2CCC(C(O)(c3ccccc3)c3ccccc3)CC2)cc1 | . | / | / | / | / | /
Cc1cccc2nc(CSc3nc4ccccc4[nH]3)cn12 | . | 71 | . | . | . | .
O=C(N=Nc1c(O)[nH]c2ccccc12)c1cc(-c2ccc(F)cc2)n[nH]1 | . | . | . | . | . | .
CC(C)N1CCc2c(sc(NC(=O)c3ccc(S(=O)(=O)N(C)CC4CCCO4)cc3)c2C(N)=O)C1 (stereo not drawn) | 71.9 | / | / | / | / | /
Cc1ccc2c(CC(=O)NC3CCCc4ccccc43)coc2c1 (stereo not drawn) | . | . | . | . | . | .
Cc1cccn2c(=O)c(/C=C(\C#N)C(=O)NCc3ccccc3)c(N3CCC(C(N)=O)CC3)nc12 | . | 147.5 | . | . | . | 89.2
